Data taken from ChEMBL document CHEMBL1126909, “Synthesis and pharmacological examination of benzofuran, indan, and tetralin analogues of 3,4-(methylenedioxy)amphetamine” (J Med Chem, 1993).
Calls of active or inactive are those of the source.

Experiments:
[1] = system: Rattus norvegicus; experiment: Percentage of nondisrupted animals selecting drug liver in S-1c trained at 0.215 mg/kg; SDL; type: functional
Procedure, shortened: (§1)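 Rats and training are as above: male Sprague-Dawley, food-restricted, with training doses per drug group. Test drug was given ip in saline 30 min before extinction sessions. %SDL is the share of nondisrupted rats reaching 50 presses on the drug lever. A rat not completing 50 presses in 5 min was scored as disrupted.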

[2] = system: Rattus norvegicus; experiment: Percentage of nondisrupted animals selecting drug liver in 3 trained at 0.429 mg/kg; SDL; type: functional; procedure, shortened: as §1
[3] = system: Rattus norvegicus; experiment: Number of animals tested to that of number of animals disrupted in S-1c trained at 0.429 mg/kg; Number of animals tested=11; type: functional
Procedure, shortened: (§2)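 Drug-discrimination rats were male Sprague-Dawley, 175–200 g, kept at about 80% of free-feeding weight. They were trained against saline on (S)-1c·HCl 1.75 mg/kg, 3·HCl 1.71 mg/kg or (S)-amphetamine sulfate 1 mg/kg. Test drug was given ip in 0.9% saline at 1 mL/kg, 30 min before sessions run under extinction. A session ended at 50 presses on one lever; failing 50 presses within 5 min was scored as disrupted.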

[4] = system: Rattus norvegicus; experiment: Tested for drug-discrimination stimulus effect at 0.215 mg/kg; 0.31-0.74; type: functional
[5] = species: Rattus norvegicus; experiment: Inhibitory concentration against [3H]- DA uptake, p<0.0001; type: functional
[6] = system: Rattus norvegicus; experiment: Number of animals tested to that of number of animals disrupted in 3 trained at 0.643 mg/kg; Number of animals tested=12; type: functional; procedure, shortened: as §2
[7] = system: Rattus norvegicus; experiment: Percentage of nondisrupted animals selecting drug liver in 3 trained at 0.857 mg/kg; SDL; type: functional; procedure, shortened: as §1
[8] = system: Rattus norvegicus; experiment: Number of animals tested to that of number of animals disrupted in S-1c trained at 0.215 mg/kg; Number of animals tested=10; type: functional; procedure, shortened: as §2
[9] = system: Rattus norvegicus; experiment: Number of animals tested to that of number of animals disrupted in 3 trained at 0.108 mg/kg; Number of animals tested=8; type: functional; procedure, shortened: as §2
[10] = system: Rattus norvegicus; experiment: Number of animals tested to that of number of animals disrupted in 3 trained at 0.429 mg/kg; Number of animals tested=12; type: functional; procedure, shortened: as §2
[11] = system: Rattus norvegicus; experiment: Percentage of nondisrupted animals selecting drug liver in 3 trained at 0.215 mg/kg; SDL; type: functional; procedure, shortened: as §1
[12] = system: Rattus norvegicus; experiment: Number of animals tested to that of number of animals disrupted in 3 trained at 1.286 mg/kg; Number of animals tested=8; type: functional; procedure, shortened: as §2
[13] = species: Rattus norvegicus; experiment: Inhibitory concentration against [3H]- 5-HT uptake in crude rat synaptosomes; type: functional; conditions: Brain
Procedure, shortened: (§3)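 Crude synaptosomes from male Sprague-Dawley rat tissue homogenised in ice-cold isotonic sucrose. Preincubated 5 min at 37 °C under aeration with pargyline (final 100 μM), then chilled. Tritiated transmitter added at 10 nM final and uptake run 5 min at 37 °C. Catecholamine buffer had 0.06 mM ascorbate. Filtered and counted by scintillation. 9–10 concentrations in triplicate, 3–4 experiments, four-parameter logistic fit for IC50 ± SEM.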

[14] = system: Rattus norvegicus; experiment: Number of animals tested to that of number of animals disrupted in 3 trained at 0.215 mg/kg; Number of animals tested=11; type: functional; procedure, shortened: as §2
[15] = species: Rattus norvegicus; experiment: Inhibitory concentration against [3H]- NE uptake in crude rat synaptosomes; type: functional; conditions: Brain; procedure, shortened: as §3
[16] = system: Rattus norvegicus; experiment: Number of animals tested to that of number of animals disrupted in 3 trained at 0.857 mg/kg; Number of animals tested=11; type: functional; procedure, shortened: as §2
[17] = system: Rattus norvegicus; experiment: Number of animals tested to that of number of animals disrupted in S-1c trained at 0.643 mg/kg; Number of animals tested=10; type: functional; procedure, shortened: as §2
[18] = system: Rattus norvegicus; experiment: Number of animals tested to that of number of animals disrupted in S-1c trained at 0.857 mg/kg; Number of animals tested=10; type: functional; procedure, shortened: as §2
[19] = system: Rattus norvegicus; experiment: Percentage of nondisrupted animals selecting drug liver in S-1c trained at 0.643 mg/kg; SDL; type: functional
[20] = system: Rattus norvegicus; experiment: Tested for drug-discrimination stimulus effect at 0.429 mg/kg; 0.24-0.57; type: functional
Procedure, shortened: (§4)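 Male Sprague-Dawley rats (175–200 g) held at about 80% of free-feeding weight were trained on two levers to tell (S)-1c·HCl 1.75 mg/kg from saline. Test drugs were given in 0.9% saline, ip, 30 min before sessions run under extinction. A session ended at 50 presses on one lever, or was scored disrupted if not done within 5 min. %SDL counts nondisrupted rats. ED50 and 95% CI were derived by Litchfield–Wilcoxon.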

[21] = system: Rattus norvegicus; experiment: Percentage of nondisrupted animals selecting drug liver in 3 trained at 0.643 mg/kg; SDL; type: functional; procedure, shortened: as §1
[22] = system: Rattus norvegicus; experiment: Percentage of nondisrupted animals selecting drug liver in S-1c trained at 0.857 mg/kg; SDL; type: functional
[23] = system: Rattus norvegicus; experiment: Percentage of nondisrupted animals selecting drug liver in 3 trained at 1.286 mg/kg; SDL; type: functional; procedure, shortened: as §1
[24] = system: Rattus norvegicus; experiment: Percentage of nondisrupted animals selecting drug liver in S-1c trained at 0.429 mg/kg; SDL; type: functional
[25] = system: Rattus norvegicus; experiment: Percentage of nondisrupted animals selecting drug liver in 3 trained at 0.108 mg/kg; SDL; type: functional; procedure, shortened: as §1
[26] = system: Rattus norvegicus; experiment: Percentage of nondisrupted animals selecting drug liver in 3 trained at 0.125 mg/kg; type: functional; procedure, shortened: as §1
[27] = system: Rattus norvegicus; experiment: Number of animals tested to that of number of animals disrupted in S-1c trained at 0.250 mg/kg; Number of animals tested=15; type: functional; conditions: dose 0.25 mg/kg; procedure, shortened: as §2
[28] = system: Rattus norvegicus; experiment: Percentage of nondisrupted animals selecting drug liver in 3 trained at 1 mg/kg; type: functional; procedure, shortened: as §1
[29] = system: Rattus norvegicus; experiment: Percentage of nondisrupted animals selecting drug liver in S-1c trained at 0.250 mg/kg; type: functional; conditions: dose 0.25 mg/kg
[30] = system: Rattus norvegicus; experiment: Percentage of nondisrupted animals selecting drug liver in S-1c trained at 1 mg/kg; type: functional
[31] = system: Rattus norvegicus; experiment: Percentage of nondisrupted animals selecting drug liver in S-1c trained at 0.500 mg/kg; type: functional; conditions: dose 0.5 mg/kg; procedure, shortened: as §4
[32] = system: Rattus norvegicus; experiment: Percentage of nondisrupted animals selecting drug liver in (S)-amphetamine trained at 0.500 mg/kg; type: functional; conditions: dose 0.5 mg/kg; procedure, shortened: as §1
[33] = system: Rattus norvegicus; experiment: Number of animals tested to that of number of animals disrupted in 3 trained at 1 mg/kg; Number of animals tested=10; type: functional; procedure, shortened: as §2
[34] = system: Rattus norvegicus; experiment: Number of animals tested to that of number of animals disrupted in S-1c trained at 0.500 mg/kg; Number of animals tested=15; type: functional; conditions: dose 0.5 mg/kg; procedure, shortened: as §2
[35] = system: Rattus norvegicus; experiment: Percentage of nondisrupted animals selecting drug liver in (S)-amphetamine trained at 0.250 mg/kg; type: functional; conditions: dose 0.25 mg/kg; procedure, shortened: as §1
[36] = system: Rattus norvegicus; experiment: Percentage of nondisrupted animals selecting drug liver in (S)-amphetamine trained at 1 mg/kg; type: functional; procedure, shortened: as §1
[37] = system: Rattus norvegicus; experiment: Percentage of nondisrupted animals selecting drug liver in (S)-amphetamine trained at 0.125 mg/kg; type: functional; procedure, shortened: as §1
[38] = system: Rattus norvegicus; experiment: Number of animals tested to that of number of animals disrupted in (s)-amphetamine trained at 0.500 mg/kg; Number of animals tested=15; type: functional; conditions: dose 0.5 mg/kg
[39] = system: Rattus norvegicus; experiment: Percentage of nondisrupted animals selecting drug liver in 3 trained at 0.500 mg/kg; type: functional; conditions: dose 0.5 mg/kg; procedure, shortened: as §1
[40] = system: Rattus norvegicus; experiment: Percentage of nondisrupted animals selecting drug liver in 3 trained at 0.250 mg/kg; type: functional; conditions: dose 0.25 mg/kg; procedure, shortened: as §1
[41] = species: Rattus norvegicus; experiment: Inhibitory concentration against [3H]- DA uptake in crude rat synaptosomes; type: functional; conditions: Brain; procedure, shortened: as §3
[42] = system: Rattus norvegicus; experiment: Number of animals tested to that of number of animals disrupted in S-1c trained at 1 mg/kg; Number of animals tested=9; type: functional; procedure, shortened: as §2
[43] = system: Rattus norvegicus; experiment: Tested for drug-discrimination stimulus effect at 0.250 mg/kg in S-1c trained animals; 0.15-0.28; type: functional; procedure, shortened: as §4
[44] = system: Rattus norvegicus; experiment: Number of animals tested to that of number of animals disrupted in 3 trained at 0.125 mg/kg; Number of animals tested=10; type: functional; procedure, shortened: as §2
[45] = system: Rattus norvegicus; experiment: Number of animals tested to that of number of animals disrupted in 3 trained at 0.250 mg/kg; Number of animals tested=11; type: functional; conditions: dose 0.25 mg/kg; procedure, shortened: as §2
[46] = system: Rattus norvegicus; experiment: Number of animals tested to that of number of animals disrupted in 3 trained at 0.500 mg/kg; Number of animals tested=12; type: functional; conditions: dose 0.5 mg/kg; procedure, shortened: as §2
[47] = system: Rattus norvegicus; experiment: Percentage of nondisrupted animals selecting drug liver in S-1c trained at 0.125 mg/kg; type: functional; procedure, shortened: as §1
[48] = system: Rattus norvegicus; experiment: Number of animals tested to that of number of animals disrupted in (s)-amphetamine trained at 0.125 mg/kg; Number of animals tested=15; type: functional; procedure, shortened: as §2
[49] = system: Rattus norvegicus; experiment: Tested for drug-discrimination stimulus effect at 0.250 mg/kg in s)-amphetamine trained animals; NS= No substitution; type: functional, organism-based; set-up: dose 0.25 mg/kg
Procedure, shortened: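 Food-restricted male Sprague-Dawley rats were trained to tell (S)-amphetamine sulfate 1 mg/kg from saline. Test drug was given ip in 0.9% saline 30 min before extinction sessions, with 50 presses on one lever required within 5 min. No substitution was defined as 59% or less of nondisrupted rats selecting the drug lever, judged on the maximum across doses.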

[50] = system: Rattus norvegicus; experiment: Number of animals tested to that of number of animals disrupted in S-1c trained at 0.125 mg/kg; Number of animals tested=14; type: functional; procedure, shortened: as §2
[51] = system: Rattus norvegicus; experiment: Number of animals tested to that of number of animals disrupted in (s)-amphetamine trained at 0.250 mg/kg; Number of animals tested=14; type: functional; conditions: dose 0.25 mg/kg; procedure, shortened: as §2
[52] = system: Rattus norvegicus; experiment: Number of animals tested to that of number of animals disrupted in (s)-amphetamine trained at 1 mg/kg; Number of animals tested=10; type: functional; procedure, shortened: as §2
[53] = species: Rattus norvegicus; experiment: Tested for drug-discrimination stimulus effect in S-1c trained rats; type: functional; procedure, shortened: as §4

For `CC(N)Cc1ccc2c(c1)CCO2` (stereo not drawn), the SDL [1] was 25%, the SDL [2] was 50% and the Activity [3] was 5. For the same molecule, the ED50 [4] was 0.48 mg/kg, the IC50 [5] was 7090 nM and the Activity [6] was 4. For the same molecule, the SDL [7] was 86%, the Activity [8] was 2 and the Activity [9] was 3. For the same molecule, the Activity [10] was 6, the SDL [11] was 33% and the Activity [12] was 5. The IC50 [13] was 130 nM, the Activity [14] was 8 and the IC50 [15] was 3240 nM. For the same molecule, the Activity [16] was 4, the Activity [17] was 3 and the Activity [18] was 4. The SDL [19] was 71%, the ED50 [20] was 0.37 mg/kg and the SDL [21] was 75%. The SDL [22] was 100%, the SDL [23] was 100% and the SDL [24] was 50%. For the same molecule, the SDL [25] was 0%.
`CC(N)Cc1ccc2c(c1)CCC2` (stereo not drawn) was tested, and the SDL [26] was 13%, the Activity [27] was 5 and the SDL [28] was 100%. The SDL [29] was 70%, the SDL [30] was 100% and the SDL [31] was 100%. For the same molecule, the SDL [32] was 0%, the Activity [33] was 8 and the Activity [34] was 3. It also gave an SDL [35] of 0%, an SDL [36] of 0% and an SDL [37] of 0%. The Activity [38] was 7, the SDL [39] was 83% and the SDL [40] was 17%. For the same molecule, the IC50 [13] was 82 nM, the IC50 [41] was 1850 nM and the IC50 [15] was 849 nM. The Activity [42] was 2, the ED50 [43] was 0.2 mg/kg and the Activity [44] was 2. It also gave an Activity [45] of 5, an Activity [46] of 6 and an SDL [47] of 9%. The Activity [48] was 2, the ED50 [49] was “inactive” and the Activity [50] was 3. The Activity [51] was 2 and the Activity [52] was 6.
Molecule `CCC(Cc1ccc2c(c1)OCO2)NC` (stereo not drawn) has an ED50 [53] of 0.79 mg/kg.
`CC(N)Cc1ccc2c(c1)OCO2` (stereo not drawn) [TENAMFETAMINE] gave an IC50 [13] of 369 nM, an IC50 [41] of 1360 nM and an IC50 [15] of 629 nM.
